Source: ChEMBL document CHEMBL4049408, “Exploration of 2-((Pyridin-4-ylmethyl)amino)nicotinamide Derivatives as Potent Reversal Agents against P-Glycoprotein-Mediated Multidrug Resistance” (J Med Chem, 2017)
The source made the active and inactive calls. The rule behind the calls is not given here.

Key:
[1] = system: K562; assay: Cytotoxicity against human K562 cells after 48 hrs by MTT assay; assay type: functional, cell-based; conditions: K562, 48 h
Method in brief: (§1)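 MTT viability in parental K562 and P-gp-overexpressing K562/A02 cells. Compound alone at a concentration series gives the IC50. Mean ± SD of three independent tests.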

[2] = system: K562/A02; assay: Cytotoxicity against human K562/A02 cells overexpressing P-gp after 48 hrs by MTT assay; assay type: functional, cell-based; conditions: K562/A02, 48 h; method in brief: as §1
[3] = target: T1, ATP-dependent translocase ABCB1 (Homo sapiens, UniProt P08183); assay: Inhibition of ABCB1 ATPase in human ABCB1 membrane fraction assessed as decrease in ATPase activity at 0.5 uM preincubated with compound followed by addition of MgATP measured after 1 hr by luciferase reporter gene assay relative to control; assay type: cell membranes
[4] = system: GES1; assay: Cytotoxicity against human GES-1 cells after 48 hrs by MTT assay; assay type: cell-based; conditions: GES1, 48 h
Method in brief: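 Survival of GES-1 cells measured across a range of compound concentrations to give the IC50. Mean ± SD of three independent tests.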

[5] = target: T1, ATP-dependent translocase ABCB1; assay: (§2) Inhibition of ABCB1 in human K562/A02 cells assessed as potentiation of adriamycin-mediated cytotoxicity by measuring reduction in ADR IC50 at 5 uM preincubated for 24 hrs followed by compound washout for 12 hrs and subsequent addition of adriamycin measured after 48 hrs by MTT assay relative to control; assay type: cell-based
Method in brief: (§3)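 K562/A02 cells incubated with modulator at 5.0 µM, then washed out. Adriamycin IC50 determined at 0, 6, 12 or 24 h after removal, with an unwashed comparison. Reversal fold = IC50 without inhibitor / IC50 with inhibitor. Mean ± SD of three independent tests.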

[6] = target: T1, ATP-dependent translocase ABCB1; assay: as §2, with “6” for “12”; assay type: cell-based; method in brief: as §3
[7] = target: T1, ATP-dependent translocase ABCB1; assay: as §2, with “24” for “12”; assay type: cell-based; method in brief: as §3
[8] = target: T1, ATP-dependent translocase ABCB1; assay: Inhibition of ABCB1 in human K562/A02 cells assessed as potentiation of adriamycin-mediated cytotoxicity by measuring reduction in ADR IC50 at 5 uM preincubated for 24 hrs followed by compound washout and subsequent addition of adriamycin measured after 48 hrs by MTT assay relative to control; assay type: cell-based
Method in brief: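 K562/A02 cells incubated with modulator at 5.0 µM, then washed out. Reversal fold = IC50 without inhibitor / IC50 with inhibitor. Mean ± SD of three independent tests.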

[9] = system: K562/A02; assay: Potentiation of cyclophosphamide-mediated cytotoxicity against human K562/A02 cells at 5 uM after 48 hrs by MTT assay; assay type: functional, cell-based
Method in brief: (§4)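 K562/A02 cells given daunorubicin, paclitaxel, vinblastine (P-gp substrates) or cyclophosphamide (non-substrate), each with modulator at 5.0 µM; cytotoxicity then measured. Mean ± SD of three independent tests.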

[10] = target: T1, ATP-dependent translocase ABCB1; assay: Inhibition of ABCB1 in human K562/A02 cells assessed as increase in intracellular adriamycin accumulation at 1 uM after 2.5 hrs by spectrofluorimetric analysis; assay type: cell-based
Method in brief: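 Intracellular adriamycin measured by its autofluorescence using spectrofluorometry after 2.5 h accumulation in K562/A02 cells. Modulator tested at concentrations up to 5.0 µM; parental K562 and untreated K562/A02 cells as comparators. Mean ± SD of three experiments.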

[11] = target: T1, ATP-dependent translocase ABCB1; assay: Inhibition of ABCB1 in human K562/A02 cells assessed as potentiation of vinblastine-mediated cytotoxicity at 5 uM after 48 hrs by MTT assay; assay type: cell-based; method in brief: as §4
[12] = target: T1, ATP-dependent translocase ABCB1; assay: Inhibition of ABCB1 in human K562/A02 cells assessed as potentiation of paclitaxel-mediated cytotoxicity at 5 uM after 48 hrs by MTT assay; assay type: cell-based; method in brief: as §4
[13] = system: K562/A02; assay: Effect on ABCB1 level in human K562/A02 cells at 0.1 to 5 uM after 72 hrs by Western blot analysis; assay type: functional, cell-based
Method in brief: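 K562/A02 cells exposed to 0.1, 1.0 or 5.0 µmol/L compound for 72 h. ABCB1 detected by western blot; band intensity expressed as a ratio to β-tubulin.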

[14] = Inhibition of CYP3A4 in rat liver microsomes assessed as 6beta-hydroxytestosterone formation at 40 uM using testosterone as substrate by reverse-phase HPLC analysis; assay type: ADME
[15] = target: T1, ATP-dependent translocase ABCB1; assay: Inhibition of ABCB1 in human K562/A02 cells assessed as potentiation of daunorubicin-mediated cytotoxicity at 5 uM after 48 hrs by MTT assay; assay type: cell-based; method in brief: as §4
[16] = system: K562/A02; assay: Cytotoxicity against human K562/A02 cells assessed as cell survival at 5 uM after 48 hrs by MTT assay relative to control; assay type: cell-based; conditions: k562/a02, 48 h, 5 µM
Method in brief: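 MTT viability assay in P-gp-overexpressing, ADM-resistant K562/A02 cells, alongside parental K562. […] Values are mean ± SD of three independent tests.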

[17] = Selectivity index, ratio of IC50 for human GES-1 cells to EC50 for inhibition of ABCB1 in human K562/A02 cells assessed as potentiation of adriamycin-induced cytotoxicity by measuring compound concentration required for reduction of ADR IC50
Method in brief: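 SI = IC50 in GES-1 cells divided by EC50 for reversal of adriamycin resistance in K562/A02 cells.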

[18] = target: T1, ATP-dependent translocase ABCB1; assay: Inhibition of ABCB1 in human K562/A02 cells assessed as increase in intracellular Rh123 accumulation at 5 uM up to 90 mins by flow cytometry; assay type: cell-based; conditions: 1.5 h
Method in brief: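 K562/A02 cells treated with 5.0 µM modulator; Rh123-associated mean fluorescence intensity read by flow cytometry at 5, 10, 25, 30, 60 and 90 min. Untreated cells as negative control. Mean ± SD of three experiments.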

[19] = target: T1, ATP-dependent translocase ABCB1; assay: Substrate activity at ABCB1 ATPase in human ABCB1 membrane fraction assessed as increase in ATPase activity at 0.5 uM preincubated with compound followed by addition of MgATP measured after 1 hr by luciferase reporter gene assay relative to control; assay type: cell membranes
[20] = target: T1, ATP-dependent translocase ABCB1; assay: Substrate activity at ABCB1 ATPase in human ABCB1 membrane fraction assessed as increase in ATPase activity at 5 uM preincubated with compound followed by addition of MgATP measured after 1 hr by luciferase reporter gene assay relative to control; assay type: cell membranes
[21] = target: T1, ATP-dependent translocase ABCB1; assay: Inhibition of ABCB1 in human K562/A02 cells assessed as potentiation of adriamycin-mediated cytotoxicity by measuring reduction in ADR IC50 at 5 uM after 48 hrs by MTT assay relative to control; assay type: cell-based
Method in brief: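 K562/A02 cells exposed to a series of adriamycin concentrations with modulator at 5.0 µM; 0.1% DMSO as solvent control. IC50 read by MTT. Reversal fold = IC50 without inhibitor / IC50 with inhibitor. Mean ± SD of three independent tests.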

T1 sequence (P08183 whole entry): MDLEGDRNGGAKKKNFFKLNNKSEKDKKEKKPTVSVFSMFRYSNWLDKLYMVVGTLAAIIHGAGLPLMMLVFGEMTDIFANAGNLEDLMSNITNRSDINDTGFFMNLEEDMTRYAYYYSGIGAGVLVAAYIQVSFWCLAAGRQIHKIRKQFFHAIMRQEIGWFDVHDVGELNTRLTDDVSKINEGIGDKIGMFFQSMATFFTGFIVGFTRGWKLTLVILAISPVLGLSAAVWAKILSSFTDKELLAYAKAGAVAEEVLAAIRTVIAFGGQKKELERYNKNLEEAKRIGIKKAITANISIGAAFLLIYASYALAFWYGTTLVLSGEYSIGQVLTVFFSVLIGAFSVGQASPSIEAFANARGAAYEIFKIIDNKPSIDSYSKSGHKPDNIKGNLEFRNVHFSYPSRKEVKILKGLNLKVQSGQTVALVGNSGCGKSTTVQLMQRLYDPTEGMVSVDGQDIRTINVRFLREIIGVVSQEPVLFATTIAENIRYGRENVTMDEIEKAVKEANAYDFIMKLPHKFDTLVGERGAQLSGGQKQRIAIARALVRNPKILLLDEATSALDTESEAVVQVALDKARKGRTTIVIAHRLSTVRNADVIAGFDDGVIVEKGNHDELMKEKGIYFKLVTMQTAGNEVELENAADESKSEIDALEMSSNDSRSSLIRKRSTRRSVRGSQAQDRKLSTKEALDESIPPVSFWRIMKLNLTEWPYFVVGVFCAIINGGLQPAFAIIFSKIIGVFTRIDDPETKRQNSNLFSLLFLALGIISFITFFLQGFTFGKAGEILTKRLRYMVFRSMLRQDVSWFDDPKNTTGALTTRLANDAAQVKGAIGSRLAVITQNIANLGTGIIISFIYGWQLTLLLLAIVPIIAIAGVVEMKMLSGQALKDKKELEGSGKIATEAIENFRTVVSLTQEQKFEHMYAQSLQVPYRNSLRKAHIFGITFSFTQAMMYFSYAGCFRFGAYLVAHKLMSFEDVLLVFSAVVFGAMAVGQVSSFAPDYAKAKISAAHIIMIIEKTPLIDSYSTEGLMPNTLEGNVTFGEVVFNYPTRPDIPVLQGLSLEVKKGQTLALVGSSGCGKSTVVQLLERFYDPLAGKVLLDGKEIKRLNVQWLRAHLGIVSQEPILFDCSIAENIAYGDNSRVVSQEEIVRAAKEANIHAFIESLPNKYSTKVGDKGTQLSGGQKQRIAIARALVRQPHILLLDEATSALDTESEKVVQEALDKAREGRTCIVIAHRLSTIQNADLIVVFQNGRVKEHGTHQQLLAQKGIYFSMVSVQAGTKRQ

inhibition (INH) [10] | inhibition (INH) [18] | SMILES | IC50 [1] [µM] | IC50 [2] [µM] | fold change (FC) [5] | fold change (FC) [6] | fold change (FC) [7] | fold change (FC) [8] | further results
Active | Active | COc1cc2c(cc1OC)CN(CCc1ccc(NC(=O)c3cccnc3NCc3ccncc3)cc1)CC2 | 55.4 | 74.9 | 14.54 | 20.03 | 7.84 | 27.98 | inhibition (INH) [3]: Active; IC50 [4]: > 100 µM; Activity [9]: inactive; inhibition (INH) [11]: Active; inhibition (INH) [12]: Active; Activity [13]: inactive; inhibition (INH) [14]: Not Active; inhibition (INH) [15]: Active; Activity [16]: Non-Toxic; Ratio IC50/EC50 [17]: >836.1
Active | Active | N#CC1(c2ccc(NC(=O)c3cccnc3NCc3ccncc3)cc2)CCCC1 [RIVOCERANIB] | 14.9 to 15.9 | 19.8 to 20.8 | 3.97 | 6.12 | 2.46 | 7.35 | fold change (FC) [19]: 1.41; fold change (FC) [20]: 2.68; fold change (FC) [21]: 8.63 to 8.71
